Measurements taken from ChEMBL document CHEMBL1141336, “Isolation and structure elucidation of kadlongilactones C-F from Kadsura longipedunculata by NMR spectroscopy and DFT computational methods” (J Nat Prod, 2007).
Counter-ions that a name gives are not always drawn.

Experiments:
K562 = assay: Cytotoxicity against human K562 cells after 72 hrs by trypan blue exclusion method; settings: K562, 72 h
HT-29 = assay: Cytotoxicity against human HT29 cells after 72 hrs by SRB assay; assay type: functional, cell-based; settings: HT-29, 72 h
How it was run: (§1)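 Adherent tumour cells were seeded in 96-well plates 24 h before dosing and exposed continuously to a series of compound concentrations for 72 h. Cells were then fixed and stained with sulforhodamine B to read out cytotoxicity.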

A549 = assay: Cytotoxicity against human A549 cells after 72 hrs by SRB assay; assay type: functional, cell-based; settings: A549, 72 h
How it was run: as §1

Compound | IC50 (K562) [µM] | IC50 (HT-29) [µM] | IC50 (A549) [µM]
CC(=O)[C@]1(N)Cc2c(O)c3c(c(O)c2[C@@H](O[C@H]2C[C@H](O)[C@H](O)CO2)C1)C(=O)c1ccccc1C3=O [AMRUBICIN HYDROCHLORIDE] | 1.26 | 4.36 | 0.82
CC1=C[C@@H]2CC3=C([C@H](O)C[C@]4(C)[C@H]3C[C@]3(O)C=C5C=CC(=O)OC(C)(C)[C@@H]5CC[C@@H]43)[C@H](C)[C@@H]2OC1=O [KADLONGILACTONE A] | 3.44 | 1.44 | 1.24
CO[C@@H]1C[C@]2(C)[C@@H](C[C@]3(O)C=C4C=CC(=O)OC(C)(C)[C@@H]4CC[C@@H]23)C2=C1[C@H](C)[C@@H]1OC(=O)C(C)=C[C@@H]1C2 [KADLONGILACTONE C] | 3.61 | 2.08 | 1.45
CC1=C[C@@H]2CC3=C([C@@H](O)C[C@]4(C)[C@H]3C[C@]3(O)C=C5C=CC(=O)OC(C)(C)[C@@H]5CC[C@@H]43)[C@H](C)[C@@H]2OC1=O [KADLONGILACTONE D] | 1.92 | 1.64 | 0.49
CO[C@H]1C[C@]2(C)[C@@H](C[C@]3(O)C=C4C=CC(=O)OC(C)(C)[C@@H]4CC[C@@H]23)C2=C1[C@H](C)[C@@H]1OC(=O)C(C)=C[C@@H]1C2 [KADLONGILACTONE E] | 3.35 | 1.32 | 0.88
